Compound activity: PubChem, several laboratories
An excerpt weighted towards active compounds, which were near 2.2% of everything screened.
MT stabilize HCS – microtubule stabilizers in HeLa cells, primary screen, imaging, high-content imaging. 0.83% of 200,000 active. HeLa tubulin immunostaining HCS, 24 h; share of cells brighter than vehicle mean+2SD. % tubulin-high responders, % at 10 µM;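 active = plate Z-score above 3 for both tubulin-high and condensed-nucleus cell shares, with cell loss under 80%, at 10 µM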;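 also: anti alpha tubulin signal scored within the nucleus-defined area of each cell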
APP transl inh – inhibitors of APP translation via 5'UTR reporter, primary screen, APP 5'UTR luciferase, SH-SY5Y cells. inhibition, % at 2 µM. SH-SY5Y APP 5'UTR-luciferase reporter, luminescence. AID 1285, 2008. 0.82% of 190,000 active;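 active = inhibition above a set limit, derived from the sample mean plus 3 SD, cut at about 45% in these data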
b-catenin transl – modulators of beta-catenin nuclear translocation, primary screen, imaging, HeLa cells, immunofluorescence, high-content; 0.3% of 190,000 active; nuclear translocation activity, % at 5 µM;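 active = nuclear translocation activity above 50% at 5 µM, with a well cell count of 50 or more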;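 also: per-cell ratio of nuclear to cytoplasmic median beta-catenin stain intensity; plate controls were DMSO negative control for no effect and GSK-3 inhibitor IX positive control for full effect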
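Test system: human HeLa cells, endogenous beta-catenin. Times: 24 h compound exposure, 37°C. Measured by: beta-catenin immunofluorescence imaging with DAPI.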
Ba/F3 V617F tox – reduced viability of JAK2V617F-dependent Ba/F3 cells, primary screen, JAK2V617F inhibitor project, cell-based, Ba/F3 EpoR-JAK2V617F, luminescence. 1.1% of 220,000 active. inhibition, % at 5.6 µM. AID 1446, 2008. ATP luminescence;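 active = inhibition above the campaign mean plus 3 SD over all tested compounds, cut at about 24% in these data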;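 also: cytokine-independent growth of Ba/F3 cells driven by EpoR plus mutant JAK2; 0% = DMSO-treated cells and 100% = JAK inhibitor I control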
BaF3 parental – parental Ba/F3 cell viability inhibition, counter-screen for JAK2V617F inhibitor project, murine pro-B, CellTiter-Glo luminescence; 1.1% of 220,000 active; inhibition, % at 5.6 µM; CellTiter-Glo ATP luminescence;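 active = inhibition above a per-campaign cutoff, the mean inhibition of all tested compounds plus 3 SD, cut at about 27% in these data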;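 also: 0% = DMSO wells and 100% = JAK Inhibitor I control wells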
IEC-6 cytotox – cytotoxicity in IEC-6 intestinal epithelial cells, primary screen, cytotoxicity control for KLF5 inhibitor project, cell-based, luminescence | IEC-6 cytotoxicity, luminescence viability | inhibition, % at 5 µM | 0.78% of 290,000 active | AID 1825, 2009; in the data active = inhibition above about 22%;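 also: 0% = plate median of test compound wells and 100% = cytotoxic reference compound wells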
* marks the source's active call; other numbers are inactive results; x = no result shown.

SMILES | MT stabilize HCS | APP transl inh | b-catenin transl | Ba/F3 V617F tox | BaF3 parental | IEC-6 cytotox
CC1CC(=O)N(CC(=O)NC2CCCCC2)c2ccccc2S1 (centres undefined) | x | x | x | x | x | -3.3
CC(NC(=O)Nc1nnc(C(F)(F)F)s1)(C(F)(F)F)C(F)(F)F | 4.3 | 0.6 | -0.1 | 37.2* | 40.0* | 19.5
C(=N\Nc1nc(Nc2ccccc2)nc(Nc2ccccc2)n1)/c1cccnc1 | 2.8 | -5.8 | 6.2 | -1.4 | 11.7 | 28.6*
CCCCC(=O)Nc1cc(OCC)c(NC(=S)NC)cc1OCC | 2.1 | -0.1 | -0.2 | 23.7* | 61.9* | 1.9
Cc1c(C(C)(C)C)c(C=S)n2ccccc12 | 1.6 | 69.8* | -3.9 | -2.2 | 3.0 | 4.7
O=C1N=C(N2CCCC2)S/C1=C\C=C\c1ccccc1 | x | x | -0.1 | 0.1 | 6.1 | 6.3
COc1ccc(CN2CCNC(=O)C2CC(=O)NCCN2CCCCC2=O)c(F)c1 (centres undefined) | x | x | x | x | x | -7.0
Nc1c2c(nc3ccccc13)CCCC2 | 2.7 | -11.9 | x | -1.1 | 3.9 | -3.0
Fc1cccc(Cl)c1Cn1nnc(-c2ccc(N3CCOCC3)cc2)n1 | 3.4 | -6.6 | -1.7 | -2.7 | 0.0 | 1.6
CC(C)NC(=O)c1cc(-c2cccs2)nc2ccccc12 | x | x | x | x | x | -4.7
COc1ccc(NS(=O)(=O)c2ccc(O)c(NC(=O)c3ccc(S(=O)(=O)N4CCCCCC4)cc3)c2)cc1 | 1.4 | -11.6 | 1.3 | -1.5 | 3.8 | 2.4
CN1C/C(=C/c2cccnc2)C(=O)/C(=C/c2cccnc2)C1 | 52.7* | 88.7* | 2.0 | 0.6 | 2.2 | -0.8
Cc1ccc(N(CCC#N)C(=O)COC(=O)c2ccccn2)cc1 | x | x | x | x | x | -0.6
Cc1cc(N/N=C/c2c(O)ccc3ccccc23)nc(-c2ccccc2O)n1 | 7.3 | 57.9* | 4.3 | -1.6 | 0.2 | -4.6
CC1=CC2=NC(=O)/C(=C\c3ccc(-c4cccc(Cl)c4)o3)C(=N)N2O1 | 20.1* | -2.5 | 119.2* | 4.0 | 12.6 | 0.3
CN1c2ccccc2N(C)C1c1ccc2c(c1)OCO2 | 2.1 | -23.8 | 0.3 | 70.7* | 60.6* | 2.5
Cn1c(SCC(=O)Nc2ccc3c(c2)OCCO3)nnc1-c1ccncc1 | x | x | x | x | x | 4.1
COc1ccc(-c2noc(CCCC(=O)O)n2)cc1 | 2.7 | 56.1* | x | -3.1 | 2.8 | 0.6
Cc1cnc(CN(C)C(=O)c2ccc3oc(Cc4ccc(Cl)cc4)nc3c2)[nH]1 | x | x | x | x | x | -4.3
CC1=NOC(=O)/C1=C\c1ccc(-c2cccc(Cl)c2)o1 | 3.1 | 17.9 | -0.8 | 0.7 | 0.8 | 6.0
CSc1ccc(CNC(=O)C(C)n2nc(C)c3c(C)n(-c4ccccc4)nc3c2=O)cc1 (centres undefined) | x | x | x | x | x | 1.9
COc1ccc2nc(C)cc(SCC(=O)N/N=C/c3cccc4ccccc34)c2c1 | 40.6 | -15.1 | 77.4* | 3.5 | 3.2 | 2.4
CSc1nc(Oc2ccc3ccccc3c2)c2sccc2n1 | 41.0* | -13.2 | 86.2* | -3.1 | -2.8 | 1.2
O=C(Nc1ncccn1)c1ccc([N+](=O)[O-])o1 | 1.9 | -8.6 | -1.8 | -0.7 | 4.0 | 5.7
CC/C(=C/c1sc2ccccc2[n+]1CC)SC | 2.8 | -10.9 | -3.4 | 2.5 | 3.4 | 3.3
SMILES | MT stabilize HCS | APP transl inh | b-catenin transl | Ba/F3 V617F tox | BaF3 parental | IEC-6 cytotox
CCS(=O)(=O)N1CCN(c2c(Cl)cccc2[N+](=O)[O-])CC1 | 1.7 | 0.3 | -1.8 | 2.3 | 6.1 | 0.7
COc1ccc(NS(=O)(=O)c2cccc(NC(=O)c3ccc(S(=O)(=O)N4CCCCCC4)cc3)c2)cc1 | 18.2* | 21.8 | 0.2 | 41.9* | 43.9* | 11.0
CCOc1ccc(C(C)=O)cc1Cn1c(=O)oc2ccccc21 | x | x | x | x | x | 11.1
Cn1c(C(=O)N2CCCC(C(=O)N3CCN(C(=O)c4ccco4)CC3)C2)cc2sccc21 (centres undefined) | 2.8 | 14.1 | x | -3.5 | 2.9 | -0.1
NC(=O)CC(NC(=O)c1ccccc1)c1ccc(NC2CCCCCCC2)c([N+](=O)[O-])c1 (centres undefined) | x | x | x | x | x | -3.6
CC(=O)Nc1cccc(NC(=S)Nc2cccc(Cl)c2C)c1 | 0.8 | -3.8 | -3.1 | -2.2 | 89.6* | 2.8
COc1ccc(-c2nn(CCC#N)cc2C(=O)Nc2cccc(C(=O)O)c2)cc1OC | x | x | x | x | x | 2.3
